Experimental data taken from ChEMBL document CHEMBL4350961, “Discovery of Pyrrolo[3,2- d]pyrimidin-4-one Derivatives as a New Class of Potent and Cell-Active Inhibitors of P300/CBP-Associated Factor Bromodomain” (J Med Chem, 2019).
Activity calls are given as the source filed them. No cut-off for these calls is given here.

Key:
[1] = biological target: Bromodomain-containing protein 3 (Homo sapiens) (UniProt Q15059); experiment: Binding affinity to human partial length BRD3 bromodomain 2 (G306 to P416 residues) expressed in bacterial expression system at 1 uM by BROMOscan assay
How it was run: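 BROMOscan bromodomain cross-screen run by an outside service, compound at 1 µM against 32 recombinant bromodomains. Binding given as percent of control.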

[2] = Cmax in Sprague-Dawley rat at 10 mg/kg, po administered via gavage by LC-MS/MS analysis; format: ADME, organism-based; design: dose 10 mg/kg, route oral; conditions: in vivo
How it was run: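 Serial jugular-vein blood taken at set times, spun to plasma at 4 ℃, stored at -80 °C. Plasma extracted with acetonitrile containing internal standard, quantified by LC-MS/MS; noncompartmental fit.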

[3] = Oral bioavailability in Sprague-Dawley rat at 10 mg/kg administered via gavage by LC-MS/MS analysis; format: ADME, organism-based; conditions: in vivo
[4] = biological target: Tyrosine-protein kinase ABL1 (Homo sapiens) (UniProt P00519); experiment: Inhibition of recombinant human ABL (27 to end residues) at 10 uM using EAIYAAPFAKKK as substrate measured after 40 mins in presence of [gamma33P]ATP by scintillation counting method
[5] = test system: Tyrosine-protein kinase receptor UFO (Homo sapiens), P30530 [Q764R]; experiment: Inhibition of recombinant human AXL Q764R mutant (473 to end residues) at 10 uM using KKSRGDYMTMQIG as substrate measured after 40 mins in presence of [gamma33P]ATP by scintillation counting method
[6] = biological target: CDC7/Cyclin B1 (Homo sapiens) (UniProt P14635+O00311); experiment: Inhibition of recombinant full-length human CDC7/cyclinB1 at 10 uM using Histone H1 as substrate measured after 120 mins in presence of [gamma33P]ATP by scintillation counting method; format: protein-complex assay
[7] = biological target: CDK4/Cyclin D3 (Homo sapiens) (UniProt P11802+P30281); experiment: Inhibition of recombinant full-length human CDK4/cyclinD3 at 10 uM using Rb fragment as substrate measured after 40 mins in presence of [gamma33P]ATP by scintillation counting method; format: protein-complex assay
[8] = biological target: CDK7/Cyclin H/MNAT1 (Homo sapiens) (UniProt P51946+P50613+P51948); experiment: Inhibition of recombinant full length human CDK7/cyclin H/MAT1 at 10 uM using peptide substrate measured after 40 mins in presence of [gamma33P]ATP by scintillation counting method; format: protein-complex assay
[9] = biological target: Casein kinase I (Homo sapiens) (UniProt Q9HCP0+P78368+P48730+P49674+P48729); experiment: Inhibition of CK1 (unknown origin) at 10 uM; format: protein assay
How it was run: (§1)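 Kinase panel of 422 kinases screened by Eurofins KinaseProfiler at a single test-compound concentration of 10 µM.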

[10] = biological target: Casein kinase 2 (Homo sapiens) (UniProt P67870+P68400+P19784+Q8NEV1); experiment: Inhibition of human CK2 at 10 uM; format: protein assay; how it was run: as §1
[11] = biological target: Serine/threonine-protein kinase DCLK3 (Homo sapiens) (UniProt Q9C098); experiment: Inhibition of recombinant human DCAMKL3 (345 to end residues) at 10 uM using KKLNRTLSFAEPG as substrate measured after 40 mins in presence of [gamma33P]ATP by scintillation counting method
[12] = biological target: Rhodopsin kinase GRK1 (Homo sapiens) (UniProt Q15835); experiment: Inhibition of recombinant full-length human GRK1 at 10 uM using KKKKERLLDDRHDSGLDSMKDEE as substrate measured after 40 mins in presence of [gamma33P]ATP by scintillation counting method
[13] = biological target: Mitogen-activated protein kinase kinase kinase kinase 1 (Homo sapiens) (UniProt Q92918); experiment: Inhibition of recombinant human HPK1 (1 to 346 residues) at 10 uM using myelin basic protein as substrate measured after 40 mins in presence of [gamma33P]ATP by scintillation counting method
[14] = biological target: Tyrosine-protein kinase ITK/TSK (Homo sapiens) (UniProt Q08881); experiment: Inhibition of recombinant human ITK (352 to 617 residues) at 10 uM using myelin basic protein as substrate measured after 40 mins in presence of [gamma33P]ATP by scintillation counting method
[15] = biological target: Ribosomal protein S6 kinase alpha-5 (Homo sapiens) (UniProt O75582); experiment: Inhibition of recombinant human MSK1 (2 to end residues) at 10 uM using GRPRTSSFAEGKK as substrate measured after 40 mins in presence of [gamma33P]ATP by scintillation counting method
[16] = biological target: FKBP12A/mTOR (Homo sapiens) (UniProt P62942+P42345); experiment: Inhibition of recombinant full-length human mTOR/FKBP12 at 10 uM measured after 40 mins in presence of [gamma33P]ATP by scintillation counting method; format: protein-complex assay
[17] = biological target: Platelet-derived growth factor receptor alpha (Homo sapiens) (UniProt P16234); experiment: Inhibition of recombinant human PDGFRalpha (550 to end residues) at 10 uM using poly(Glu, Tyr) 4:1 as substrate measured after 40 mins in presence of [gamma33P]ATP by scintillation counting method
[18] = biological target: Platelet-derived growth factor receptor beta (Homo sapiens) (UniProt P09619); experiment: Inhibition of recombinant human PDGFRbeta (557 to end residues) at 10 uM using poly(Glu, Tyr) 4:1 as substrate measured after 40 mins in presence of [gamma33P]ATP by scintillation counting method
[19] = biological target: Protein kinase C zeta type (Homo sapiens) (UniProt Q05513); experiment: Inhibition of recombinant human PKCzeta (2 to end residues) at 10 uM using ERMRPRKRQGSVRRRV as substrate measured after 40 mins in presence of [gamma33P]ATP by scintillation counting method
[20] = test system: Proto-oncogene tyrosine-protein kinase receptor Ret (Homo sapiens), P07949 [V804L]; experiment: Inhibition of human Ret V804L mutant (658 to end residues) using KKKSPGEYVNIEFG as substrate measured after 40 mins in presence of [gamma33P]ATP by scintillation counting method; how it was run: as §1
[21] = biological target: Ribosomal protein S6 kinase alpha-6 (Homo sapiens) (UniProt Q9UK32); experiment: Inhibition of recombinant full-length human Rsk4 at 10 uM using LRRASLG as substrate measured after 40 mins in presence of [gamma33P]ATP by scintillation counting method
[22] = biological target: Mitogen-activated protein kinase 13 (Homo sapiens) (UniProt O15264); experiment: Inhibition of recombinant full-length human SAPK4 at 10 uM using myelin basic protein as substrate measured after 40 mins in presence of [gamma33P]ATP by scintillation counting method
[23] = biological target: Testis-specific serine/threonine-protein kinase 4 (Homo sapiens) (UniProt Q6SA08); experiment: Inhibition of recombinant full-length human TSSK4 at 10 uM using KKLNRTLSFAEPG as substrate measured after 40 mins in presence of [gamma33P]ATP by scintillation counting method
[24] = biological target: Serine/threonine-protein kinase VRK2 (Homo sapiens) (UniProt Q86Y07); experiment: Inhibition of human VRK2 (1 to 336 residues) using casein as substrate measured after 40 mins in presence of [gamma33P]ATP by scintillation counting method

Sequence of Ribosomal protein S6 kinase alpha-6 (Homo sapiens) (Q9UK32 whole entry): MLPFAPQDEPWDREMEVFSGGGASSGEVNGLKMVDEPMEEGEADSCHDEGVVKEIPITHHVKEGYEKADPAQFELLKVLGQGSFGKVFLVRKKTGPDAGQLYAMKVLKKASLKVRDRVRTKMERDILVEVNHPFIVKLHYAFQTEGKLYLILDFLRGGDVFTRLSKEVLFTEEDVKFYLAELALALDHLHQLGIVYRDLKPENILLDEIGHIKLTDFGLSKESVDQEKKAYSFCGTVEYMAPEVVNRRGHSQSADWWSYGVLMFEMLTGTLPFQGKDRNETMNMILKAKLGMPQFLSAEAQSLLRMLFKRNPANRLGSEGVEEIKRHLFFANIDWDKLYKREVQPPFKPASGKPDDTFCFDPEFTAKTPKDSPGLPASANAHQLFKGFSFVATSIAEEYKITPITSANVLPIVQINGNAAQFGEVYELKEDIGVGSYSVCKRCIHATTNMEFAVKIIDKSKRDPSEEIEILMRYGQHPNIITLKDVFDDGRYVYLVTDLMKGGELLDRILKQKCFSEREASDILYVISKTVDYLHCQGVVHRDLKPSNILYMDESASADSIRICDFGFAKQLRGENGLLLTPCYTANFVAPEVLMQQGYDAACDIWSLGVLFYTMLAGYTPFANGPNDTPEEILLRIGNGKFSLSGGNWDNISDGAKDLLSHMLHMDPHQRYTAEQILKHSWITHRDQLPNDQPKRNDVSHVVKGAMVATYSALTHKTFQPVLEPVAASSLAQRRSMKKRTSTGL
Sequence of CDC7/Cyclin B1 (Homo sapiens) (O00311 whole entry, looked up, the tested form may be a part): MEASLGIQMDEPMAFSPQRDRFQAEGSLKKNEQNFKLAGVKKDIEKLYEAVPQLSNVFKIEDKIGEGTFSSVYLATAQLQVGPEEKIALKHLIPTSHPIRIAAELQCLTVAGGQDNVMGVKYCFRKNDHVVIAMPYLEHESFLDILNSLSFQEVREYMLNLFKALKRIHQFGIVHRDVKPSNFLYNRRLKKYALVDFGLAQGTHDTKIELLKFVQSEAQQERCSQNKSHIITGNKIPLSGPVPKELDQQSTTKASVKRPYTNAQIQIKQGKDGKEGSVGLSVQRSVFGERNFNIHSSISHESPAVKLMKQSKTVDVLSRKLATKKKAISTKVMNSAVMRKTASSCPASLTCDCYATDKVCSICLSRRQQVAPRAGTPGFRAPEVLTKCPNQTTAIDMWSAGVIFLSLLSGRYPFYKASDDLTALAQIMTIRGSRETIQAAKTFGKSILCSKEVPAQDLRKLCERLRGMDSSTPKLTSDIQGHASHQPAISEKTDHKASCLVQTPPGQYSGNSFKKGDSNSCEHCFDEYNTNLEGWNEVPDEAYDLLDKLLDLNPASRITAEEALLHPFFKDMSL
Sequence of CDC7/Cyclin B1 (Homo sapiens) (P14635 whole entry, looked up, the tested form may be a part): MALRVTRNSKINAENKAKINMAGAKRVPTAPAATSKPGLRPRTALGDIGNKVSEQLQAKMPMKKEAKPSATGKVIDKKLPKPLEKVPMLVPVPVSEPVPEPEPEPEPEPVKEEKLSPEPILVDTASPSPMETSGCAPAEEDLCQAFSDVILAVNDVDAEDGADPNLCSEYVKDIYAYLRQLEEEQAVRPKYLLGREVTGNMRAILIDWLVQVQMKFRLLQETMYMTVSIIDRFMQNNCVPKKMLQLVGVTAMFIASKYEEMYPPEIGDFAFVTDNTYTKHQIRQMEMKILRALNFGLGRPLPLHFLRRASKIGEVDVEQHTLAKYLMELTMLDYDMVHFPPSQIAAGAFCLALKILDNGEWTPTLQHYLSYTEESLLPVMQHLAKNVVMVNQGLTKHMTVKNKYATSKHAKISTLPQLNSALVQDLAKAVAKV
Sequence of Platelet-derived growth factor receptor alpha (Homo sapiens) (P16234 whole entry): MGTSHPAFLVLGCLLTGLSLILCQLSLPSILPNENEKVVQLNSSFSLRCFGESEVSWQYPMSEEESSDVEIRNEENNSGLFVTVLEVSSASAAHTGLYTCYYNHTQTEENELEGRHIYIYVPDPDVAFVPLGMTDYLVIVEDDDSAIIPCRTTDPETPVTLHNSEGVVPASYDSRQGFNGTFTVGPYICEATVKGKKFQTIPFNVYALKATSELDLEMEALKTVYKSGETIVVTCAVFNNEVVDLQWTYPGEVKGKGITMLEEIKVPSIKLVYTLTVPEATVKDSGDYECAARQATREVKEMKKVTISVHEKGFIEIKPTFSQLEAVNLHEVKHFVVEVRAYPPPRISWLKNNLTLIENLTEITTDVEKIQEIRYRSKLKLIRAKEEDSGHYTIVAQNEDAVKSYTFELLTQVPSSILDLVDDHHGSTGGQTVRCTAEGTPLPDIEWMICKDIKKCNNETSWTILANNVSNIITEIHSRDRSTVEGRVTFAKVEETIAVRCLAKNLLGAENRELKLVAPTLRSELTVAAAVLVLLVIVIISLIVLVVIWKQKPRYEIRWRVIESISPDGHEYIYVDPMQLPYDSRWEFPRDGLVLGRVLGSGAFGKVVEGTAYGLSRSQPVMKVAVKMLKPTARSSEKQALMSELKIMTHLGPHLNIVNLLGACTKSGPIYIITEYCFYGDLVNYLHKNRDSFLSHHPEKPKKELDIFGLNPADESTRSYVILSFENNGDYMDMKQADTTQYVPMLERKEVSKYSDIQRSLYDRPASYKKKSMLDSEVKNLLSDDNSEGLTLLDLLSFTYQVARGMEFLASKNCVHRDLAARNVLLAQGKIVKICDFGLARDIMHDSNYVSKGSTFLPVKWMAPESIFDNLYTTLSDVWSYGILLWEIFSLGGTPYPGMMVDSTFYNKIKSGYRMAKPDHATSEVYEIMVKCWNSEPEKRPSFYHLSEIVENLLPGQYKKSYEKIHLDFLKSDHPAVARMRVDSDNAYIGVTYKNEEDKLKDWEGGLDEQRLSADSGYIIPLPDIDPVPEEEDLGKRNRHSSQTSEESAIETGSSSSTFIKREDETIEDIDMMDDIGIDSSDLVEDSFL
Sequence of Proto-oncogene tyrosine-protein kinase receptor Ret (Homo sapiens), P07949 [V804L] (P07949 whole entry V804L): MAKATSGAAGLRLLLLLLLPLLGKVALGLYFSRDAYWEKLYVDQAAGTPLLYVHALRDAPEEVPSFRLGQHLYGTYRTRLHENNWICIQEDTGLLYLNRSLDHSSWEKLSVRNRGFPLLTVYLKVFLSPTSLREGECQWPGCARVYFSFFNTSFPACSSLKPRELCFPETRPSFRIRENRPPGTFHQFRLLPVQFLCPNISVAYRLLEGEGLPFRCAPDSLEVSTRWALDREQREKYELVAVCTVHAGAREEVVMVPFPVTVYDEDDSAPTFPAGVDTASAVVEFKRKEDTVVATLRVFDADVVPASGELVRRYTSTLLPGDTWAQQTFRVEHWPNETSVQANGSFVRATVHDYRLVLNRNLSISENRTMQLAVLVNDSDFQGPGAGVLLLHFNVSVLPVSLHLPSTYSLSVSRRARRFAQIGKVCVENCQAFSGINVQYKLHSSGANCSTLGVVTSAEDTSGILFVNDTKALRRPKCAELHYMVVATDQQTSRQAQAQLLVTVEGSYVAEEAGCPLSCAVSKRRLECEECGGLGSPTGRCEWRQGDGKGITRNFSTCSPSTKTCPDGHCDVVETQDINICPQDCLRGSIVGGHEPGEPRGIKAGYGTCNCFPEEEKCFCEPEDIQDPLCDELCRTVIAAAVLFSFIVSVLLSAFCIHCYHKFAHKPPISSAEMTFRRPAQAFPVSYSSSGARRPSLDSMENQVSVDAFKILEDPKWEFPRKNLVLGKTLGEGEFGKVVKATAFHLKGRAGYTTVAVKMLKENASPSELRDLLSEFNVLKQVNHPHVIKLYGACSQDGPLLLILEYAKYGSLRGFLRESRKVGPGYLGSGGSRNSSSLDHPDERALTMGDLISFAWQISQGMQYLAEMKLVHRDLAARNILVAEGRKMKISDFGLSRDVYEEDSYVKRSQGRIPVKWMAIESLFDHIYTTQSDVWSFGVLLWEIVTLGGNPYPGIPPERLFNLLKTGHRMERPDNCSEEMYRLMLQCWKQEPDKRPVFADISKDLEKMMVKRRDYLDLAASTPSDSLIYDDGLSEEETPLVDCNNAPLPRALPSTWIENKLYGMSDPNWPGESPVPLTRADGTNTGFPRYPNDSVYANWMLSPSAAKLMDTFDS
Sequence of Tyrosine-protein kinase ITK/TSK (Homo sapiens) (Q08881 whole entry, the tested form may be a part): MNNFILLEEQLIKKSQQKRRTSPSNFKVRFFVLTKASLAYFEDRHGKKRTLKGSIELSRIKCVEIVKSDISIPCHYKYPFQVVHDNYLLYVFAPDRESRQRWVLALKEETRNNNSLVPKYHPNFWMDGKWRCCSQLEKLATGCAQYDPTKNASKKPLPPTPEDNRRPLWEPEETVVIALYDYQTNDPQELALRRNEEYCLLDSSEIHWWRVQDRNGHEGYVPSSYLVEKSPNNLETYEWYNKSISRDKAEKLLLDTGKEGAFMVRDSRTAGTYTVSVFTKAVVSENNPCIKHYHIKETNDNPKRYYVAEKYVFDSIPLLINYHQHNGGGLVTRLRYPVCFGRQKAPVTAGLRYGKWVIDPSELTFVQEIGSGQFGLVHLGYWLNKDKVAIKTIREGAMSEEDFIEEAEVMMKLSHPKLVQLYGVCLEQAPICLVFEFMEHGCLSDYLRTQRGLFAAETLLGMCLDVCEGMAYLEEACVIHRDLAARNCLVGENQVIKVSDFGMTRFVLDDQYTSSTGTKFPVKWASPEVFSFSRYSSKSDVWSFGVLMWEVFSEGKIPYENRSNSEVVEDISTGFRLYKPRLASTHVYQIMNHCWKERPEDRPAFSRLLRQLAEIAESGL
Sequence of Testis-specific serine/threonine-protein kinase 4 (Homo sapiens) (Q6SA08 whole entry, the tested form may be a part): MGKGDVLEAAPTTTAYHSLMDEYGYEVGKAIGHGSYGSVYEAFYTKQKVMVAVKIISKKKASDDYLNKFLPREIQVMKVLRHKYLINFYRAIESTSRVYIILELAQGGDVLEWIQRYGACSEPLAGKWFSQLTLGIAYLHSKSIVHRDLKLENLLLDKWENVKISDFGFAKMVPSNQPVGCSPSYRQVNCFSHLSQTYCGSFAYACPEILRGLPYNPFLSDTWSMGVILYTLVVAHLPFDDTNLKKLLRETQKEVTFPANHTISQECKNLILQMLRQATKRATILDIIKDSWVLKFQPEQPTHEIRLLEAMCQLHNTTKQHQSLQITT
Sequence of FKBP12A/mTOR (Homo sapiens) (P62942 2-108 limits assumed, other chains not shown): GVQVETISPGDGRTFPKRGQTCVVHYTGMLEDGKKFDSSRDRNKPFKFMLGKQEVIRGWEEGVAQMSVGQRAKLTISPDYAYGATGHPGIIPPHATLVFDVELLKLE

In the case of `CN1C[C@H](Nc2nc3cc[nH]c3c(=O)n2C)C[C@H](c2ccc3c(c2)OCCO3)C1`, the Activity [1] is reported as “inactive”, the Cmax [2] is reported as 1420 ng/mL and the bioavailability [3] is reported as 52%. The inhibition [4] was “inactive”, the inhibition [5] was “inactive” and the inhibition [6] was “inactive”. For the same molecule, the inhibition [7] was “inactive”, the inhibition [8] was “inactive” and the inhibition [9] was “inactive”. For the same molecule, the inhibition [10] was “inactive”, the inhibition [11] was “inactive” and the inhibition [12] was “inactive”. The inhibition [13] was “inactive”, the inhibition [14] was “inactive” and the inhibition [15] was “inactive”. The inhibition [16] was “inactive”, the inhibition [17] was “inactive” and the inhibition [18] was “inactive”. For the same molecule, the inhibition [19] was “inactive”, the inhibition [20] was “inactive” and the inhibition [21] was “inactive”. The inhibition [22] was “inactive”, the inhibition [23] was “inactive” and the inhibition [24] was “inactive”.
